The source made the active and inactive calls. The calls are words filed in the database; no cut-off is given here.
Key:
[1] = target: T1, Epidermal growth factor receptor (Homo sapiens, UniProt P00533); test: Inhibition of EGFR in human HCC827 cells assessed as decrease in EGF-induced ERK1/2 phosphorylation by Western blot method; format: cell-based
Outline: (§1)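 Cell lysates prepared in protein lysis buffer and cleared at 12,000 g for 10 min at 4 °C. 50 μg protein per lane was run on a gel, transferred to PVDF and immunoblotted, with GAPDH as the loading control.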

[2] = tested on: A-431; test: Induction of apoptosis in human A431 cells assessed as early apoptotic cells at 250 nM after 48 hrs by Annexin V-FITC/PI staining based flow cytometry (reference value: 3.40%); format: functional
[3] = tested on: A-431; test: Induction of apoptosis in human A431 cells assessed as late apoptotic cells at 250 nM after 48 hrs by Annexin V-FITC/PI staining based flow cytometry (reference value: 2.11%); format: functional
[4] = tested on: HCC827; test: Induction of apoptosis in human HCC827 cells assessed as early apoptotic cells at 250 nM after 48 hrs by Annexin V-FITC/PI staining based flow cytometry (reference value: 2.83%); format: functional
[5] = AUC (0 to t) in Sprague-Dawley rat at 30 mg/kg, po by UPLC-MS/MS analysis; format: ADME, organism-based; conditions: in vivo
Outline: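 Four female and four male Sprague-Dawley rats, 200-220 g, fasted 12 h, then given a single oral dose of 30 mg/kg as a 0.5% CMC-Na suspension. Blood sampled at 0.083, 0.25, 0.5, 1, 2, 4, 8 and 24 h, plasma separated by centrifugation at 4000 r/min for 10 min, and analysed by UPLC–MS/MS. Parameters reported as mean ± SD, n=6.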

[6] = tested on: HCC827; test: Induction of apoptosis in human HCC827 cells assessed as necrotic cells at 1000 nM after 48 hrs by Annexin V-FITC/PI staining based flow cytometry (reference value: 1.41%); format: functional
[7] = tested on: NCI-H1975; test: Induction of apoptosis in human NCI-H1975 cells assessed as viable cells at 250 nM after 48 hrs by Annexin V-FITC/PI staining based flow cytometry (reference value: 93.7%); format: functional; conditions: NCI-H1975, 48 h, read-out: Activity
[8] = tested on: A-431; test: Induction of apoptosis in human A431 cells assessed as necrotic cells at 1000 nM after 48 hrs by Annexin V-FITC/PI staining based flow cytometry (reference value: 4.16%); format: functional
[9] = tested on: PC-9; test: Antitumor activity against human PC9 cells xenografted in BALB/C nude mouse assessed as decrease in tumor weight at 15 to 30 mg/kg, ip qd administered for 19 days measured for 23 days; format: functional, organism-based
Outline: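 Six-week-old BALB/C-nu mice given 2×10^6 PC-9 cells subcutaneously in the right flank. At tumour size ~0.2-0.4 cm³, randomised, 5 mice/group. Dosed ip daily for 19 days at 15 or 30 mg/kg, vehicle DMSO:Span-80:ddH₂O = 2:1:50; vehicle-treated control group. Tumour volume = (W²×L)/2. Tumours weighed.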

[10] = target: T1, Epidermal growth factor receptor; test: Inhibition of EGFR in human H1975 cells assessed as decrease in EGF-induced AKT phosphorylation by Western blot method; format: cell-based; outline: as §1
[11] = tested on: NCI-H1975; test: Induction of apoptosis in human NCI-H1975 cells assessed as late apoptotic cells at 1000 nM after 48 hrs by Annexin V-FITC/PI staining based flow cytometry (reference value: 1.91%); format: functional
[12] = tested on: NCI-H3255; test: Induction of apoptosis in human H3255 cells assessed as early apoptotic cells at 500 nM after 48 hrs by Annexin V-FITC/PI staining based flow cytometry (reference value: 3.22%); format: functional
[13] = target: T1, Epidermal growth factor receptor; test: Inhibition of EGFR in human HCC827 cells assessed as decrease in EGF-induced AKT phosphorylation by Western blot method; format: cell-based; outline: as §1
[14] = tested on: A-431; test: Induction of apoptosis in human A431 cells assessed as late apoptotic cells at 500 nM after 48 hrs by Annexin V-FITC/PI staining based flow cytometry (reference value: 2.11%); format: functional
[15] = tested on: HCC827; test: Induction of apoptosis in human HCC827 cells assessed as necrotic cells at 250 nM after 48 hrs by Annexin V-FITC/PI staining based flow cytometry (reference value: 1.41%); format: functional
[16] = tested on: HCC827; test: Induction of apoptosis in human HCC827 cells assessed as early apoptotic cells at 500 nM after 48 hrs by Annexin V-FITC/PI staining based flow cytometry (reference value: 2.83%); format: functional
[17] = tested on: A-431; test: Induction of apoptosis in human A431 cells assessed as early apoptotic cells after 48 hrs by Annexin V-FITC/PI staining based flow cytometry; format: functional, cell-based
[18] = target: T1, Epidermal growth factor receptor; test: Inhibition of EGF-induced EGFR autophosphorylation at Y1068 residues in human H3255 cells by Western blot method; format: cell-based; outline: as §1
[19] = tested on: NCI-H1975; test: Cell cycle arrest in human NCI-H1975 cells assessed as accumulation at G2/M phase after 24 hrs by propidium iodide staining based flow cytometry; format: functional
Outline: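 NCI-H1975 cells (2×10^5) seeded in 6-well plates overnight, then treated 24 h at 50, 100, 250 or 500 nM; 1‰ DMSO medium as control. Cells harvested, washed in cold PBS, fixed in 70% cold ethanol at −20 °C overnight, stained with PI/RNase buffer and analysed by flow cytometry. n=3.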

[20] = tested on: NCI-H1975; test: Induction of apoptosis in human NCI-H1975 cells assessed as early apoptotic cells at 250 nM after 48 hrs by Annexin V-FITC/PI staining based flow cytometry (reference value: 2.07%); format: functional
[21] = tested on: NCI-H3255; test: Induction of apoptosis in human H3255 cells assessed as early apoptotic cells at 1000 nM after 48 hrs by Annexin V-FITC/PI staining based flow cytometry (reference value: 3.22%); format: functional
[22] = tested on: NCI-H1975; test: Induction of apoptosis in human NCI-H1975 cells assessed as viable cells at 500 nM after 48 hrs by Annexin V-FITC/PI staining based flow cytometry (reference value: 93.7%); format: functional; conditions: NCI-H1975, 48 h, read-out: Activity
[23] = tested on: A-431; test: Induction of apoptosis in human A431 cells assessed as viable cells at 500 nM after 48 hrs by Annexin V-FITC/PI staining based flow cytometry (reference value: 90.3%); format: functional; conditions: A-431, 48 h, read-out: Activity
[24] = tested on: NCI-H1975; test: Induction of apoptosis in human NCI-H1975 cells assessed as necrotic cells at 1000 nM after 48 hrs by Annexin V-FITC/PI staining based flow cytometry (reference value: 2.31%); format: functional
[25] = target: T1, Epidermal growth factor receptor; test: Inhibition of EGFR in human A431 cells assessed as decrease in EGF-induced AKT phosphorylation by Western blot method; format: cell-based; outline: as §1
[26] = target: T1, Epidermal growth factor receptor; test: Inhibition of EGF-induced EGFR autophosphorylation at Y1068 residues in human H1975 cells by Western blot method; format: cell-based; outline: as §1
[27] = tested on: HCC827; test: Induction of apoptosis in human HCC827 cells assessed as viable cells after 48 hrs by Annexin V-FITC/PI staining based flow cytometry; format: functional, cell-based
[28] = tested on: NCI-H1975; test: Induction of apoptosis in human NCI-H1975 cells assessed as early apoptotic cells at 500 nM after 48 hrs by Annexin V-FITC/PI staining based flow cytometry (reference value: 2.07%); format: functional
[29] = tested on: NCI-H3255; test: Induction of apoptosis in human H3255 cells assessed as late apoptotic cells at 500 nM after 48 hrs by Annexin V-FITC/PI staining based flow cytometry (reference value: 1.77%); format: functional

T1 sequence (P00533 whole entry): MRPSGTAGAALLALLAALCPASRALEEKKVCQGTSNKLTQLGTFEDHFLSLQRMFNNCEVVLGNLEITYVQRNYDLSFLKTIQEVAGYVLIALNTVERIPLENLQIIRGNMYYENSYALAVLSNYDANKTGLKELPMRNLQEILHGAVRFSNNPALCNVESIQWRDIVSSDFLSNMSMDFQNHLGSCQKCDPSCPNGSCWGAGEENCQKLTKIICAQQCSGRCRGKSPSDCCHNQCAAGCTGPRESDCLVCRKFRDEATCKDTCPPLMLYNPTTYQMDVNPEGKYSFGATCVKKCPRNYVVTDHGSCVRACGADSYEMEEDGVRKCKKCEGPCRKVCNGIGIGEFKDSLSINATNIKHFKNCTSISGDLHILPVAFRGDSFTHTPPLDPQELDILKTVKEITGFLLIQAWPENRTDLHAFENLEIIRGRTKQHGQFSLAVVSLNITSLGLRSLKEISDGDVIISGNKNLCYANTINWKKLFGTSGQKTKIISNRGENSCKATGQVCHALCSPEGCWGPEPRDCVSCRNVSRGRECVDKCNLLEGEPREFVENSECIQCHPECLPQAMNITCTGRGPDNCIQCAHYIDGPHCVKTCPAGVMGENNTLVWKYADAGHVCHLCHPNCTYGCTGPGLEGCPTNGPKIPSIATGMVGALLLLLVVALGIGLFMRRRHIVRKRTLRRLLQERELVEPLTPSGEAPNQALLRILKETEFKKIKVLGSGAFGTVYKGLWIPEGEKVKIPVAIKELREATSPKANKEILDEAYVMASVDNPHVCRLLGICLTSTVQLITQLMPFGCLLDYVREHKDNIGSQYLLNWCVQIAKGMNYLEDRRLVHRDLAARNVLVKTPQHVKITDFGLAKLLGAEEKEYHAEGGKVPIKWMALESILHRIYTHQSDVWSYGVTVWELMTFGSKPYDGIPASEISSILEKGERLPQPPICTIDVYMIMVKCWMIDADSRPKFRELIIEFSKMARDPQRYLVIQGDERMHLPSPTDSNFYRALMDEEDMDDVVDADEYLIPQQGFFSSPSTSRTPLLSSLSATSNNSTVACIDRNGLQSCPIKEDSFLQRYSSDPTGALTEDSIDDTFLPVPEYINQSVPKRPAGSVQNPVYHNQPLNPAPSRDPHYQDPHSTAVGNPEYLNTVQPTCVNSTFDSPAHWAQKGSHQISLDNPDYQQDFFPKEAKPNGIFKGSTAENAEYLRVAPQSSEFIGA

SMILES: COc1cccc(Nc2cc(Nc3cc(OC)ccc3OC)ncn2)c1
- inhibition [1]: Dose-dependent effect
- Activity [2]: 10.8%
- Activity [3]: 6.5%
- Activity [4]: 15.5%
- AUC(0-t) [5]: 5700 ng·h/mL
- Activity [6]: 12.6%
- viability at 0.25 µM [7]: 56.1%
- Activity [8]: 3.61%
- Activity [9]: Active
- inhibition [10]: Dose-dependent effect
- Activity [11]: 18.2%
- Activity [12]: 11.5%
- inhibition [13]: Dose-dependent effect
- Activity [14]: 8.57%
- Activity [15]: 12.4%
- Activity [16]: 21.3%
- Activity [17]: Dose-dependent effect
- inhibition [18]: Dose-dependent effect
- Activity [19]: Dose-dependent effect
- Activity [20]: 22.6%
- Activity [21]: 17.6%
- viability at 0.5 µM [22]: 52.5%
- viability at 0.5 µM [23]: 70.7%
- Activity [24]: 7.56%
- inhibition [25]: Dose-dependent effect
- inhibition [26]: Dose-dependent effect
- Activity [27]: Dose-dependent effect
- Activity [28]: 25%
- Activity [29]: 5.35%

Reference: ChEMBL document CHEMBL4265907, “Design, synthesis and pharmacological evaluation of N4,N6-disubstituted pyrimidine-4,6-diamine derivatives as potent EGFR inhibitors in non-small cell lung cancer” (Eur J Med Chem, 2018)
